Sampled rows, rich in hits. Any-hit rate of the full collection: about 2.3%.
TRPC4 PAM – positive allosteric modulators of TRPC4, primary screen, cell-based, mouse TRPC4beta, HEK293 mu-opioid, Fluo-4 calcium; Short transient receptor potential channel 4 (Mus musculus), Q9QUQ5; DAMGO EC20, Fluo-4 Ca2+ flux; stronger effect = higher value; B-score at 10 µM; hit rate 0.42% among 310,000; AID 2227, 2009;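 active means B-score of calcium response area above 5 SD of library B-scores, with initial fluorescence ratio within 5 SD of library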;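 further: B-score of integrated fluorescence ratio over time as area under calcium response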
TRPC4 agonist – activators of mouse TRPC4 channel, primary screen, Fluo4 calcium, HEK293 TRPC4beta/mu-opioid cells; Short transient receptor potential channel 4 (Mus musculus), Q9QUQ5; Fluo4 calcium fluorescence; stronger effect = higher value; B-score at 10 µM; hit rate 0.49% among 310,000; AID 2237, 2010;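 active means B-score above 5 SD of library B-scores, and initial fluorescence ratio not above library mean plus 5 SD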;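 further: positive B-score marks a calcium rise read as TRPC4 activation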
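Assay system – TRPC4beta and mu-opioid receptor HEK293 stable cells · Measured by – Fluo4 fluorescence, kinetic · Schedule – dye loading 45 min room temperature, 110 s kinetic read · Read-out – B-scored integrated calcium fluorescence ratio · Controls – buffer and maximal DAMGO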
TRPC4 inh – inhibitors of mouse TRPC4 channel, primary screen, Fluo4 calcium, HEK293 TRPC4beta/mu-opioid cells | B-score at 10 µM | hit rate 0.39% among 300,000 | DAMGO-evoked Fluo4 calcium flux; stronger effect = lower value | Short transient receptor potential channel 4 (Mus musculus), Q9QUQ5;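 active means B-score over 3 SD under the library average, no early fluorescence shift, positive overall ratio signal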
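Assay system: TRPC4beta/mu-opioid receptor HEK293 cell line; compound dosing: single concentration per test compound; detection: Fluo4 Ca2+ flux fluorescence; evaluation: per-well B score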
TRPC6 activator – mouse TRPC6 channel activators, primary screen, cell-based, HEK293, membrane potential dye. AID 2550, 2010. B-score at 10 µM. HEK293-TRPC6 membrane potential dye fluorescence; stronger effect = higher value. hit rate 0.13% among 310,000;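 active means B-score of the integrated fluorescence ratio above library mean plus 3 SD, and starting fluorescence ratio within library mean plus 5 SD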;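 further: higher score means more depolarization so channel activation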
Target sequence (Q61143 whole entry, looked up): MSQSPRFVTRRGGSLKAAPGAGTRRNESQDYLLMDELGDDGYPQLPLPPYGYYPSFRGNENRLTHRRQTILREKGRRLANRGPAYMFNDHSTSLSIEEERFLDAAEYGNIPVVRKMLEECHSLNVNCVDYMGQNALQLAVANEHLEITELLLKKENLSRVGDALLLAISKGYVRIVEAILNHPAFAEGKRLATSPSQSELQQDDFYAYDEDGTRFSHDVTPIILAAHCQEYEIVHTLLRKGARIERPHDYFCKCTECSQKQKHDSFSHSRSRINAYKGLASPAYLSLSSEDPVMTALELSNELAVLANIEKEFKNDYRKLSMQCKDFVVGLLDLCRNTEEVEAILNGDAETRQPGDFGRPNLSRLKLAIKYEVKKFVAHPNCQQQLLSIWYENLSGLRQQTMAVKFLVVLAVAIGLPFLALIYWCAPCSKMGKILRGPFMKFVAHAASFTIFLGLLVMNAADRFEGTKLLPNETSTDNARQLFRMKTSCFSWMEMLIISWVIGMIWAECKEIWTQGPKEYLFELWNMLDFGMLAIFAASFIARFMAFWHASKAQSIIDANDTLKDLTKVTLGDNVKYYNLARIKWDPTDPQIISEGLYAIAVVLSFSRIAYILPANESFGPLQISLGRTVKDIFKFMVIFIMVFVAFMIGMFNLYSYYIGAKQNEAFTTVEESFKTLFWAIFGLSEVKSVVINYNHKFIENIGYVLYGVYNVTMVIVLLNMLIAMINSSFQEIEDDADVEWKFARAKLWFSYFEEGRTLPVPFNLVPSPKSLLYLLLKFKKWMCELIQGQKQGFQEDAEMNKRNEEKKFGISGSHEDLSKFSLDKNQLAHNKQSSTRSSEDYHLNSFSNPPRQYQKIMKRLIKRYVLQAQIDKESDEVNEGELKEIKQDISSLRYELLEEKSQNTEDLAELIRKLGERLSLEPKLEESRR
TRPC6 inh – mouse TRPC6 channel inhibitors, primary screen, cell-based, HEK293, membrane potential dye | ACh-evoked depolarization; stronger effect = lower value | hit rate 1.1% among 310,000 | B-score at 10 µM | AID 2553, 2010;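 active means B-score under library mean minus 3 SD, initial fluorescence not abnormally high, positive integrated signal ratio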;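 further: B-score derived from integrated fluorescence ratio over the kinetic read; more negative B-score means stronger inhibition of depolarization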
TRPC4 spec 2 – second selectivity test of TRPC6 inhibitors: effect on mouse TRPC4 | shares compounds with TRPC6 inh | HEK293 TRPC4/MOR, membrane potential dye fluorescence; channel activated by saturating DAMGO dose | inhibition, % at 10 µM | hit rate 42% among 920;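 active means compounds whose fluorescence signal differed from control wells by over 3 SD, either direction, in both duplicate plates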
TRPC4 spec – mouse TRPC4 modulation by TRPC6 hits, confirmation, selectivity assay for TRPC6 inhibitor project, cell-based, HEK293 TRPC4/mu-opioid, membrane potential dye | shares compounds with TRPC6 inh | membrane potential fluorescence | activity change, negative = inhibition, % at 10 µM | hit rate 61% among 920 | AID 2777, 2010;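 active means rise or fall in signal beyond 3 SD of buffer-only wells in both replicate plates, either sign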;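 further: integrated kinetic ratio of fluorescence range over baseline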
HEK293 MPD ctr 2-1 – nonspecific membrane potential effects, parental HEK293, confirmation, counter-screen for TRPC6 inhibitor project, cell-based, second counter screen. shares compounds with TRPC6 inh. parental HEK293 membrane potential dye fluorescence; maximal acetylcholine challenge after compound addition. signal change vs control, % at 10 µM. hit rate 31% among 920;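 active means membrane potential signal moving either way by over 3 SD of the maximum-effect control, in both duplicate plates, meaning non-specific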
HEK293 MPD ctr-1 – membrane potential modulation in parental HEK293, confirmation, counter-screen for TRPC6 inhibitor project, cell-based | shares compounds with TRPC6 inh | parental HEK293 membrane potential dye fluorescence | membrane potential signal change, % at 10 µM | hit rate 60% among 920;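 active means membrane potential signal shifting up or down by more than 3 SD of buffer-only wells, on both duplicate plates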
HEK293 MPD ctr-2 – parental HEK293 membrane potential modulation, confirmation, counter-screen for TRPC6 modulator project, cell-based; hit rate 51% among 2,400; membrane potential signal change, % at 10 µM; shares compounds with TRPC6 inh; membrane potential dye fluorescence;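 active means membrane potential signal moves up or down beyond 5 SD from buffer-only wells, on both duplicate plates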
HEK293 MPD ctr 2-2 – parental HEK293 nonspecific activity of TRPC6 modulators, second screen; hit rate 14% among 2,400; membrane potential dye fluorescence; after compound, maximal acetylcholine stimulation; inhibition, % at 10 µM; AID 488926; shares compounds with TRPC6 inh;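 active means membrane potential signal drops by more than 5 SD from the mean control signal, in both duplicate plates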;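 further: plate controls were acetylcholine ECmax control wells for no effect and buffer only wells for full effect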
TRPC4/MOR mod – TRPC4 modulation by TRPC6 hit compounds, confirmation, selectivity assay for TRPC6 modulator project, cell-based, HEK293 TRPC4/mu-opioid, membrane potential dye, mouse; shares compounds with TRPC6 inh; membrane potential fluorescence; percent change from control (negative = decrease, positive = increase), % at 10 µM; hit rate 69% among 2,400; AID 488927, 2010;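 active means membrane potential signal moved up or down beyond 5 SD of buffer control wells, in both duplicate plates, actives on both sides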;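 further: plate controls were assay buffer wells for no effect and DAMGO maximal-effect wells for full effect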
TRPC4 ctr inh 2 – second selectivity test of TRPC6 modulators against mouse TRPC4; shares compounds with TRPC6 inh; HEK293 TRPC4/mu-opioid, membrane potential dye fluorescence; stimulated with maximal-effect DAMGO; inhibition, % at 10 µM; hit rate 55% among 2,400;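 active means drop in membrane potential signal beyond 5 SD of the control wells in both duplicate plates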;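 further: TRPC4 counter screen for TRPC6 hits run under conditions tuned for TRPC6 not TRPC4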
TRPC6 block conf – mouse TRPC6 channel inhibitors, confirmation, HEK293 cells, membrane potential dye, duplicate; shares compounds with TRPC6 inh; ACh-evoked depolarization; inhibition, % at 10 µM; hit rate 43% among 3,300;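 active means fluorescence ratio falls more than 5 SD below the full-stimulation control mean, in both duplicate runs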;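 further: integrated fluorescence ratio of peak minus minimum over baseline after agonist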
TRPC6 act confirm – mouse TRPC6 channel activators, confirmation, HEK293 cells, membrane potential dye, duplicate; shares compounds with TRPC6 inh; HEK293-TRPC6 membrane potential dye fluorescence, FDSS; activation, % at 10 µM; hit rate 11% among 2,800; AID 488961, 2010;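 active means ratio signal rise beyond 5 SD above unstimulated control wells' mean, seen in both duplicate runs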;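 further: plate controls were buffer EC0 wells for no effect and acetylcholine ECmax response for full effect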
Numbers without * were called inactive; i = inactive; · = no result shown.

SMILES	TRPC4 PAM	TRPC4 agonist	TRPC4 inh	TRPC6 activator	TRPC6 inh	HEK293 MPD ctr-2	HEK293 MPD ctr 2-2	TRPC4/MOR mod	TRPC4 ctr inh 2	TRPC6 block conf	TRPC6 act confirm	others
Cc1ccc(COC(=O)CCN=C2NS(=O)(=O)c3ccccc32)cc1	i	i	i	i	i	·	·	·	·	·	·
CC(C)C[C@H]1CN=C(Nc2ccccc2)N1CC1CCC(C)CC1 (stereo partly drawn)	i	i	i	i	i	·	·	·	·	·	·
Oc1c(Br)cc(Br)cc1C=Nc1ccc2[nH]ncc2c1	i	i	-7*	i	i	·	·	·	·	·	·
CCOC(=O)c1sc(-c2ccc(F)cc2)cc1NC(=O)Nc1ccccc1OC	i	i	i	i	i	·	·	·	·	·	·
CC(C)c1ccc(S(=O)(=O)N2CCN(C(=O)C3CCCC3)CC2)cc1	i	i	i	i	i	·	·	·	·	·	·
COc1ccccc1CNCC(=O)Nc1ccc(C(F)(F)F)cc1	i	i	i	i	-5.2*	i	i	i	42%*	i	i
CN(C)CCCN1c2ccc([N+](=O)[O-])cc2CCc2cc([N+](=O)[O-])ccc21	i	i	i	i	-12*	-358%*	86%*	-60%*	84%*	83%*	i
CC(C)(C)c1ccc(-c2nc(NCc3cccnc3)c3ccccc3n2)cc1	i	i	i	i	-6.8*	i	i	i	i	i	i
Clc1ccc(C[n+]2cc(-c3ccccc3)n3c2CCCCC3)c(Cl)c1	i	53*	-6*	i	-6*	160%*	i	84%*	92%*	54%*	·
C=CSc1sc(Cl)c(N2CCOCC2)c1[N+](=O)[O-]	i	i	i	i	i	·	·	·	·	·	·
CCOC(=O)Nc1ccc2c(c1)N(CCCN(C)C)c1ccccc1CC2	i	i	i	i	-7.8*	·	·	·	·	51%*	i	TRPC4 spec 2=i;TRPC4 spec=i;HEK293 MPD ctr 2-1=i;HEK293 MPD ctr-1=i
COc1ccc(-n2cc(CN(C)C(C)c3ccncn3)c(-c3cccc(F)c3)n2)cc1 (stereo not drawn)	i	i	-8*	i	i	·	·	·	·	·	·
Cn1c(=O)c2c(ncn2CC(=O)OCC(=O)Nc2cc(Cl)ccc2Cl)n(C)c1=O	i	i	i	i	i	·	·	·	·	·	·
COc1ccc2nc(N(CCN(C)C)C(=O)c3ccc4c(c3)OCCO4)sc2c1	i	i	i	i	-5.1*	i	i	-24%*	72%*	64%*	i
COc1cc(NC(=O)CN(c2ccc(C)cc2)S(=O)(=O)c2c(C)noc2C)cc(OC)c1	i	i	i	i	i	·	·	·	·	·	·
COc1ccc(N/C(N)=N/c2nc(C)cc(C)n2)c(OC)c1	i	i	i	i	-5.1*	-86%*	i	-12%*	i	i	i
COc1ccc(Sc2nc(-c3ccccn3)ncc2OC)cc1	i	i	i	i	-6.1*	-99%*	i	-15%*	i	i	i
COc1ccc(S(=O)(=O)N2CCCC(C(=O)NCC3CCCO3)C2)cc1OC (stereo not drawn)	i	i	i	i	i	·	·	·	·	·	·
C#CCn1cc(Cl)cc(C(=O)Nc2ccccc2)c1=O	i	i	i	i	-7.1*	·	·	·	·	i	i	TRPC4 spec 2=i;TRPC4 spec=i;HEK293 MPD ctr 2-1=i;HEK293 MPD ctr-1=i
O=C(CNC(=O)c1ccccc1)NCCc1ccc(O)c(O)c1	i	i	i	i	i	·	·	·	·	·	·
Cc1ccc(NC(=O)CSc2ncc3ccccn23)cc1	i	i	i	i	i	·	·	·	·	·	·
CSc1nsc(SCC(=O)Nc2ccccc2)n1	i	i	i	i	i	·	·	·	·	·	·
O=C(O)CN1C(=O)c2ccc(C(=O)c3ccccc3)cc2C1=O	i	i	i	i	i	·	·	·	·	·	·

Bioassay records from PubChem BioAssay.
